NF-kB expr up: compounds increasing NF-kB expression in human neuronal cells | NF-kB reporter expression; active compounds read high | fold change at 12.5 µM | 190,000 tested, 1.6% active; in the data active = fold change above about 3.3
STAT1 activator: STAT1 signaling activation; AID 932; activation (% of control), % at 5.5 µM; NIH 3T3 STAT1-luciferase reporter, IFN-gamma, luminescence; 100% = IFN-gamma alone, no compound; 200,000 tested, 2.6% active;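 active = activation above the screen-wide mean activation plus 3 SD, cut at about 130% in these data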;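 also: raw ratio to IFN-gamma control signal so 100% means no change and 0% no light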
APP 5'UTR act: activates APP 5'UTR luciferase reporter | activation, % at 2 µM | SH-SY5Y APP 5'UTR luciferase reporter, luminescence; zero percent = DMSO vehicle wells | 190,000 tested, 1% active;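 active = activation above a set limit, based on mean plus 3 SD of controls, cut at about 140% in these data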
Pf gametocyte: inhibitors of late stage P. falciparum gametocyte viability | P. falciparum stage V gametocytes, ATP luminescence, 24 h | inhibition, % at 10.9 µM | 150,000 tested, 0.065% active;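 active = inhibition above the mean plus 3 SD of compounds within the control limits, set per campaign, cut at about 38% in these data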;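 also: 0% = DMSO wells and 100% = medium only without gametocytes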
STAT1 blocker: STAT1 signaling inhibition | NIH 3T3 STAT1-luciferase reporter, IFN-gamma, luminescence | inhibition, % at 5.5 µM | AID 920 | 200,000 tested, 0.35% active;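 active = inhibition above a set limit, the mean inhibition across all tested compounds plus 3 SD, cut at about 34% in these data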;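 also: 0% = IFN-gamma with DMSO and 100% = IFN-gamma with 300 µM nifuroxazide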
STAT3 act: activators of IL-6 induced STAT3 signaling; 190,000 tested, 0.91% active; U3A cells, IL-6 STAT3-luciferase reporter, luminescence; 100% = signal with IL-6 EC80 alone; AID 871; activation (% of control), % at 5.6 µM;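 active = activation above the screen-wide mean of compound activation plus 3 SD, cut at about 130% in these data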;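 also: 0% = background luminescence of wells with medium and substrate only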
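Test system: STAT3-luciferase reporter U3A cells; Detection: reporter luminescence signal; Times: 1 h compound pre-exposure, 6 h IL-6 stimulation, 37 °C; Benchmarks: IL-6-only high control; Also added: IL-6 stimulus at 33 ng/mL final.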
* marks the source's active call; other numbers are inactive results; . = no result given. This is a sample that favours compounds with a hit; in the whole collection about 3.9% have one here.

SMILES	NF-kB expr up	STAT1 activator	APP 5'UTR act	Pf gametocyte	STAT1 blocker	STAT3 act
COCCn1c(C)cc(C(=O)COC(=O)c2ccc3ncsc3c2)c1C	1.05	132.3*	82.9	.	-35.3	106.5
C/C(=N\Nc1ncc(Cl)cc1Cl)c1ccccn1	0.44	35.8	-70.2	.	68.6*	23.3
COc1ccc2c(c1)[C@H]1[C@H](CO2)[C@H](c2ccccc2)[C@]2(C)C(=O)N[C@H](C)C(=O)N12	.	.	.	-14.8	.	.
O/C(=C\c1ccc2ccccc2n1)c1ccncc1	.	.	.	8.6	.	.
O=C(N/C(=C/c1ccccc1)C(=O)N1CCOCC1)c1ccc([N+](=O)[O-])cc1	0.91	100.0	8.2	-2.1	-1.0	107.3
Clc1ccc(Nc2nc3cccnc3s2)cc1	2.82	148.2*	152.0*	5.4	-54.9	102.1
O=C(O)c1cccc(N/N=C/c2ccc(-c3ccccc3)cc2)c1	16.3*	55.1	68.0	0.8	47.3*	62.5
NC(=O)C1CCN(CC(=O)Nc2cccnc2Cl)CC1	0.91	103.7	14.1	24.6	-5.8	101.9
Cc1ccc(-c2csc(/C(C#N)=C(\O)CCl)n2)cc1	1.62	139.5*	106.9	-2.0	-41.7	94.0
Clc1ccc(-n2nnc(-c3nccs3)n2)cc1Cl	4.79*	97.8	199.0*	7.6	3.9	.
Cc1cc(N2CCCCC2)n2ncc(-c3ccc(Cl)cc3)c2n1	1.11	139.1*	38.5	-0.9	-42.6	120.9
CC(C)Cc1cc(C(=O)NCc2ccco2)no1	2.02	130.1*	22.1	.	-34.6	.
O=C(/C=C/c1ccccc1)NCCC1=CCCCC1	2.87	148.0*	43.6	.	-53.7	111.6
COc1cccc(C(=O)NCC(=O)OCC(=O)c2ccccc2)c1	1.11	150.4*	2.6	8.0	-57.4	111.1
O=C(O)C(C(O)c1ccc([N+](=O)[O-])cc1)[n+]1ccccc1 (stereo not given)	.	.	.	15.1	.	.
Nc1nc(CSc2ncccn2)nc(Nc2ccccc2)n1	2.86	134.1*	46.4	.	-37.2	115.5
O=c1sc(N2CCN(c3ccccc3F)CC2)nc2ccsc12	3.58*	139.4*	42.1	.	-44.0	105.6
CC1=NN(c2ccc([N+](=O)[O-])cc2)C(=O)/C1=C\N(C)C	1.16	102.8	-8.2	.	-0.6	106.1
COCCN(CCOC)S(=O)(=O)c1ccc(C(=O)Nc2sc3c(c2C(N)=O)CCCCC3)cc1	0.52	128.6*	90.0	-9.9	-31.5	105.1
COc1ccc(-c2csc(Nc3ncccc3C)n2)cc1OC	1.03	141.1*	31.0	.	-46.2	89.8
Cn1nnnc1SCC(=O)C(C)(C)C	1.12	103.9	-4.9	12.7	-6.3	99.5
CCC(=O)Nc1ccc(NC(=O)c2ccco2)c(OC)c1	1.8	124.5	10.0	.	-26.5	91.5
O=C(CSc1cccc[n+]1[O-])CSc1cccc[n+]1[O-]	4.86*	92.6	-0.9	-4.2	5.2	95.3
COc1cc2c(cc1OC)CN(C(=S)Nc1ccc(C)cc1C)CC2	0.99	98.4	6.2	47.5*	1.8	94.2
Cc1ccc(C(=O)Nc2ccc3c(c2)nc2n3CCSC2)cc1	5.44*	148.3*	168.8*	-8.4	-52.6	85.8
SMILES	NF-kB expr up	STAT1 activator	APP 5'UTR act	Pf gametocyte	STAT1 blocker	STAT3 act
Cc1ccc(Nc2nc(N)c3ccccc3n2)cc1Cl	.	.	.	7.1	.	.
CC(=O)Nc1cccc(NC(=O)c2ccco2)c1	0.87	103.3	7.7	-10.3	-2.3	101.3
O=c1cc(NCc2ccccc2)[nH]c(=O)[nH]1	.	.	.	-218.4	.	.
O=C(COC(=O)CCc1ccc(S(=O)(=O)N2CCOCC2)cc1)NC(=O)NC1CCCCC1	1.07	100.5	2.7	7.8	-2.4	109.2
COc1ccc(-n2ncc3c(NCc4ccccn4)ncnc32)cc1	1.05	112.4	63.8	.	-14.6	99.0
CCOc1ccc(-c2ccc(SCC)nn2)cc1	5.05*	78.2	167.4*	0.5	23.4	42.5
Cc1ccc(-c2nc(-c3ccccn3)no2)cc1[N+](=O)[O-]	.	.	.	-11.8	.	.
Nc1nc(Nc2ccccc2)nc2ccccc12	5.46*	105.2	154.9*	.	-5.7	57.4
O=C(O)C(Cc1ccccc1)N1C(=O)c2ccccc2C1=O (stereo not given)	0.98	103.0	12.9	.	-3.2	108.2
CCOc1cccc(C(=O)NC(=S)Nc2ccc3c(c2)OCCO3)c1	1.86	110.9	24.7	.	-12.3	107.4
CCc1cc2c(=O)oc(-c3ccc(F)cc3)nc2s1	.	.	.	3.4	.	.
Cc1ccc(C(=O)C2CCOC(C)(C)C2)cc1 (stereo not given)	1.19	91.7	5.2	0.5	8.2	105.1
Cc1nn(C)c(C(=O)NN)c1Cl	1.13	92.7	4.4	-31.2	8.0	94.5
O=C(N/N=C/c1ccc2c(c1)OCO2)c1ccc2c(c1)OCCO2	2.94	115.7	70.3	.	-16.5	109.3

Screening data (PubChem)
